Source: PMC6420060 (ACS applied materials & interfaces, 2018)

Columns and labels:
Format in all cases: physicochemical
[1] = Permeation into trapped giant unilamellar vesicles measured by FCS; conditions: 20 nM; for permeation into individual GUVs: 20% POPS
In short: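 POPC/POPS (4:1) GUVs, sucrose inside and glucose outside, ± 10 μM Ru complex for about 45 min. Held in BSA-coated microfluidic hydrodynamic traps with valves pressurised to 2 bar. 20 nM calcein in hosting buffer flushed in, valves reopened, static or under flow. After 30 min, FCS used a 488 nm laser at 60 μW. Curves fitted with a triplet term and corrected for buffer background. Permeation taken as N inside versus outside per vesicle.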

[2] = GUV size after incorporation of Ru; conditions: all samples pooled
In short: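 GUVs (POPC:POPS 4:1) made by emulsion transfer: 1 M sucrose/140 mM KCl/10 mM HEPES pH 7.4 inside, 1 M glucose/140 mM NaCl/10 mM HEPES outside. Incubated with 10 μM (final) Ru complex, typically 45 min, ± 200 μM (final) potassium ferricyanide. Imaged under a 60× water-immersion objective. Diameter taken at the z-plane of largest size, averaged over x and y. All vesicles pooled into histograms.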

[3] = ζ-Potential of GUVs after incubation with Ru; conditions: GUVs containing 1 M sucrose measured in 1 M glucose, Zetasizer Nano ZSP

Compound	permeation into individual GUVs ([1]; with Ru(C17)2^2+, sub-20 μm vesicle diameters)	permeation into individual GUVs under flow ([1]; without Ru(C17)2^2+, nominal flow rates of 2, 5, 8, and 11 μL/min, larger vesicles (above 20 μm))	permeation into individual GUVs ([1]; without Ru(C17)2^2+, vesicle diameter 20 μm)	permeation into individual GUVs ([1]; without Ru(C17)2^2+, vesicle diameter down to 10 μm)	vesicle diameter with Ru(C17)2^2+ and addition of potassium ferricyanide [2]	vesicle diameter upon incorporation of Ru(C17)2^2+ ([2]; 23.0 ± 6.6 without Ru(C17)2^2+)	ζ-potential of GUVs after incubation with Ru(C17)2^2+ ([3]; start of the period, pure GUVs with 20% POPS −90.8 ± 3.3 mV)	ζ-potential of GUVs after incubation with Ru(C17)2^2+ ([3]; up to 9 h after incubation)
O=C(O)CN(CC(=O)O)Cc1cc2c(cc1O)Oc1cc(O)c(CN(CC(=O)O)CC(=O)O)cc1C21OC(=O)c2ccccc21 [calcein]	below 30%	below 10%	below 10%	60%	–	–	–	–
dihepta-decylated tris(bipyridine)ruthenium(II) complex [Ru(C17)2^2+]	–	–	–	–	15.8 ± 3.8 µm	17.9 ± 4.8 nm	−11.7 ± 4.8 mV	−18.5 ± 2.6 mV
